Measurements: ChEMBL document CHEMBL1833913, “Structure-activity relationship study of pyridazine derivatives as glutamate transporter EAAT2 activators” (Bioorg Med Chem Lett, 2011)
Calls of active or inactive are those of the source. No cut-off for these calls is given here.

Key:
[1] = tested on: Astrocyte; test: Increase of EAAT2 expression in mouse primary astrocytes at 10 uM after 4 hrs by Western blot analysis relative to control; format: functional
Summary of the method: (§1)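 PA-EAAT2 cells (primary astrocyte line stably expressing EAAT2 mRNA) were incubated with compound at 10 μM for 4 h or 24 h. Cells were then harvested and EAAT2 protein measured by Western blot. Results are given as fold increase over DMSO control.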

[2] = tested on: Astrocyte; test: Increase of EAAT2 expression in mouse primary astrocytes at 10 uM after 24 hrs by Western blot analysis relative to control; format: functional; summary of the method: as §1
[3] = tested on: Astrocyte; test: Increase of EAAT2 expression in mouse primary astrocytes at 10 uM after 24 hrs by Western blot analysis relative to GAPDH protein expression; format: functional
Summary of the method: (§2)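 PA-EAAT2 cells (primary astrocyte line stably expressing EAAT2 mRNA) were exposed for 24 h to a 6-point series (0.1, 0.3, 1.0, 5.0, 10.0, 30.0 μM). EAAT2 protein was measured by Western blot and normalised separately to β-actin or GAPDH. Fold increase and EC50 were derived from the dose-response. Values are means of four separate experiments.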

[4] = tested on: Astrocyte; test: Increase of EAAT2 expression in mouse primary astrocytes at 1 uM after 24 hrs by Western blot analysis relative to beta-actin protein expression; format: functional; summary of the method: as §2
[5] = tested on: Astrocyte; test: Increase of EAAT2 expression in mouse primary astrocytes at 10 uM after 24 hrs by Western blot analysis relative to beta-actin protein expression; format: functional; summary of the method: as §2
[6] = tested on: Astrocyte; test: Increase of EAAT2 expression in mouse primary astrocytes after 24 hrs by Western blot analysis relative to beta-actin protein expression; format: functional, cell-based; summary of the method: as §2
[7] = tested on: Astrocyte; test: Increase of EAAT2 expression in mouse primary astrocytes after 24 hrs by Western blot analysis relative to GAPDH protein expression; format: functional, cell-based; summary of the method: as §2
[8] = tested on: Astrocyte; test: Increase of EAAT2 expression in mouse primary astrocytes at 1 uM after 24 hrs by Western blot analysis relative to GAPDH protein expression; format: functional; summary of the method: as §2
[9] = tested on: Astrocyte; test: Increase of EAAT2 expression in mouse primary astrocytes at <5 uM after 24 hrs by Western blot analysis relative to control; format: functional

Row | SMILES | fold change (FC) [1] | fold change (FC) [2] | further results
1 | O=S(=O)(Cc1c(F)cccc1Cl)c1ccc(-c2ccccn2)nn1 | 1.4 | 2.8 | –
2 | Fc1ccccc1CSc1ccc(-c2ccccn2)nn1 | 2.2 | 3.1 | –
3 | Cc1ccccc1COc1ccc(-c2ccccn2)nn1 | 2 | 2.5 | –
4 | Fc1cccc(Cl)c1CCOc1ccc(-c2ccccn2)nn1 | 2.2 | 3.1 | –
5 | c1ccc(CSc2ccc(-c3ccccn3)cc2)cc1 | 1.2 | 1.1 | –
6 | Cc1ccccc1COc1ccc(-c2ccccn2)nc1 | 1.5 | inactive | –
7 | Clc1cccc(CSc2ccc(-c3ccccn3)nn2)c1 | 2.1 | 4.1 | fold change (FC) [3]: 3.8; fold change (FC) [4]: 4; fold change (FC) [5]: 4.1; EC50 [6]: 1.7 µM; EC50 [7]: 0.5 µM; fold change (FC) [8]: 4.2
8 | Clc1ccccc1CCSc1ccc(-c2ccccn2)nn1 | 1.7 | 4.8 | fold change (FC) [3]: 4.5; fold change (FC) [4]: 1; fold change (FC) [5]: 4.8; EC50 [6]: 4.7 µM; EC50 [7]: 5.1 µM; fold change (FC) [8]: 1
9 | Cc1ccccc1CCSc1ccc(-c2ccccn2)nn1 | 1.2 | 2.8 | –
10 | O=S(=O)(Cc1ccccc1Cl)c1ccc(-c2ccccn2)nn1 | 1.6 | inactive | –
11 | Oc1ccc(-c2ccccn2)nn1 | 1.5 | 1.6 | –
12 | Fc1cccc(Cl)c1CSc1ccc(-c2ccncc2)nn1 | inactive | 1.9 | –
13 | Clc1ccccc1CSc1ccc(-c2cccnc2)nn1 | 1.2 | 1.2 | –
14 | Cc1ccc(-c2ccc(SCc3c(F)cccc3Cl)nn2)cc1 | 1.2 | 2.3 | –
15 | Cc1ccccc1CS(=O)(=O)c1ccc(-c2ccccn2)nn1 | 2.3 | 1.1 | –
16 | CC(Sc1ccc(-c2ccccn2)nn1)c1c(F)cccc1Cl (stereo not given) | 1.7 | 5.5 | fold change (FC) [3]: 5.2; fold change (FC) [4]: 1.5; fold change (FC) [5]: 5.5; EC50 [6]: 3.9 µM; EC50 [7]: 2.4 µM; fold change (FC) [8]: 1.8
17 | CCSc1ccc(-c2ccccn2)nn1 | 1.6 | 1.9 | –
18 | Cc1ccc(Sc2ccc(-c3ccccn3)nn2)c(C)c1 | 1.2 | 2.2 | –
19 | Cc1cccc(C)c1COc1ccc(-c2ccccn2)nn1 | 2.1 | 3.2 | –
20 | c1ccc(-c2ccc(SC3CCCc4ccccc43)nn2)nc1 (stereo not given) | inactive | 5.3 | fold change (FC) [3]: 4.5; fold change (FC) [4]: 2.4; fold change (FC) [5]: 5.3; EC50 [6]: 1.9 µM; EC50 [7]: 1.7 µM; fold change (FC) [8]: 2.8
21 | Fc1ccc(CSc2ccc(-c3ccccn3)nn2)c(Cl)c1 | 1.6 | 1.7 | –
22 | Clc1ccc(Cl)c(CSc2ccc(-c3ccccn3)nn2)c1 | 1.4 | 2.5 | –
23 | Fc1cccc(Cl)c1COc1ccc(-c2ccccn2)nn1 | 1.1 | 2.9 | –
24 | Cc1ccc(CSc2ccc(-c3ccncc3)nn2)cc1 | 1.3 | 2.4 | –
25 | Fc1cccc(Cl)c1CCSc1ccc(-c2ccccn2)nn1 | 1.9 | 6.7 | fold change (FC) [3]: 5.3; fold change (FC) [4]: 1.2; fold change (FC) [5]: 6.7; EC50 [6]: 3.3 µM; fold change (FC) [9]: >6; EC50 [7]: 3.3 µM; fold change (FC) [8]: 1.2
26 | CC(Oc1ccc(-c2ccccn2)nn1)c1c(F)cccc1Cl (stereo not given) | 1.6 | 3 | –
27 | Cc1ccccc1CSc1ccc(-c2ccccn2)cn1 | 1.3 | inactive | –
